Measurements gathered from unrelated publications.
Lines come from different studies, so protocols differ.
Target: Interleukin-1 receptor-associated kinase 4 (IRAK4, Homo sapiens, UniProt Q9NWZ3)
One construct used (Q9NWZ3 1-460): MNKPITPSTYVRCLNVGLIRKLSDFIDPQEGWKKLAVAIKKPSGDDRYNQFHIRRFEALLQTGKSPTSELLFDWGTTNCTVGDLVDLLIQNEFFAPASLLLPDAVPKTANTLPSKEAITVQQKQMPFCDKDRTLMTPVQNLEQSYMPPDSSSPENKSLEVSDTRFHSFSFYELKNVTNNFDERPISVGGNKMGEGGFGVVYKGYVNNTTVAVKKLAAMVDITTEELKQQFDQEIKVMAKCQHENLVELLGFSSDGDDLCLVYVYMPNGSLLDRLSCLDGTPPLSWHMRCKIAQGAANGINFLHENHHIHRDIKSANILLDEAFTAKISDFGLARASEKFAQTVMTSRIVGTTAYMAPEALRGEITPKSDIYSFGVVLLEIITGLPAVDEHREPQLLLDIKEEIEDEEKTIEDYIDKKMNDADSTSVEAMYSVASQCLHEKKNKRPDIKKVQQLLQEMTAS

CCCCC(=O)Nc1ccc(-c2ccc3ncn(CCC)c(=O)c3c2)cn1
remaining binding (binding, competition with immobilised ligand; 0.5 µM): 93%

C#Cc1cc(-c2cc(Nc3nc(N[C@@H](C)c4ccc(F)cn4)ncc3Cl)n[nH]2)ccc1C=O
inhibition (enzyme activity, inhibitor; 0.2 µM): 10.1%

CN1CCN(C(=O)c2ccc(NC(=O)Nc3ccc(N(C)c4ccnc(Nc5ccc(CS(C)(=O)=O)cc5)n4)cc3)cc2)CC1
remaining binding (binding; 1 µM): 52%

CS(=O)(=O)c1ccccc1Nc1nc(Nc2ccnc(CO)c2)ncc1Cl
remaining activity (enzyme activity, inhibitor, radiometric; 1 µM): 13.4%

C=CC(=O)N1CCC[C@@H](n2nc(-c3ccc(Oc4ccccc4)cc3)c3c(N)ncnc32)C1
inhibition (enzyme activity, inhibitor; 1 µM): 22%

Cc1cc(O)c(-c2ccc([C@@H](C)CN(C)C)cc2)c2c1[nH]c(=O)c1sccc12
inhibition (enzyme activity, inhibitor; 0.1 µM): 1.9%

C1=C/COCc2cc(ccc2OCCN2CCCC2)Nc2nccc(n2)-c2cccc(c2)COC/1
remaining signal (cell-free assay; 0.1 µM): 56%

C#Cc1cnc(Nc2ccc(CO)nc2)nc1Nc1ccccc1S(C)(=O)=NC#N (centres unmarked)
remaining activity (enzyme activity, inhibitor, radiometric; 1 µM): 0.79%

CC#CC(=O)N1CCC[C@H]1c1nc(-c2ccc(C(=O)Nc3ccccn3)cc2)c2c(N)nccn12
inhibition (enzyme activity, inhibitor; 1 µM): 16%

CS(=O)(=NC#N)c1ccccc1Nc1nc(Nc2ccc(CO)nc2)ncc1Cl (centres unmarked)
remaining activity (enzyme activity, inhibitor, radiometric; 1 µM): 3.01%

Cc1ccc(NC(=O)c2ccnc(C(F)(F)F)c2)cc1-c1cc(OCCO)nc(N2CCOCC2)c1
remaining binding (binding; 1 µM): 100%
